We go through 1 compound from ChEMBL document CHEMBL3396951, “Design, synthesis and SAR studies of GABA uptake inhibitors derived from 2-substituted pyrrolidine-2-yl-acetic acids” (Bioorg Med Chem, 2015).

Holding throughout (assay type): cell-based
Experiment [1] concerns the target Sodium- and chloride-dependent GABA transporter 1 (Mus musculus) (UniProt P31648). Nature of the experiment: Inhibition of mouse GAT1 expressed in HEK293 cells assessed as remaining [3H]GABA uptake at 100 uM by [3H]GABA uptake assay. A digest of the protocol:
(§1)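 Transfected HEK293 cells (mGAT1–4) tested for [3H]GABA uptake at 100 µM test substance. Remaining uptake is expressed against a control without inhibitor.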

Experiment [2] concerns the target T1, GABA transporter 3 (Mus musculus) (UniProt P31649).
T1 sequence (whole entry): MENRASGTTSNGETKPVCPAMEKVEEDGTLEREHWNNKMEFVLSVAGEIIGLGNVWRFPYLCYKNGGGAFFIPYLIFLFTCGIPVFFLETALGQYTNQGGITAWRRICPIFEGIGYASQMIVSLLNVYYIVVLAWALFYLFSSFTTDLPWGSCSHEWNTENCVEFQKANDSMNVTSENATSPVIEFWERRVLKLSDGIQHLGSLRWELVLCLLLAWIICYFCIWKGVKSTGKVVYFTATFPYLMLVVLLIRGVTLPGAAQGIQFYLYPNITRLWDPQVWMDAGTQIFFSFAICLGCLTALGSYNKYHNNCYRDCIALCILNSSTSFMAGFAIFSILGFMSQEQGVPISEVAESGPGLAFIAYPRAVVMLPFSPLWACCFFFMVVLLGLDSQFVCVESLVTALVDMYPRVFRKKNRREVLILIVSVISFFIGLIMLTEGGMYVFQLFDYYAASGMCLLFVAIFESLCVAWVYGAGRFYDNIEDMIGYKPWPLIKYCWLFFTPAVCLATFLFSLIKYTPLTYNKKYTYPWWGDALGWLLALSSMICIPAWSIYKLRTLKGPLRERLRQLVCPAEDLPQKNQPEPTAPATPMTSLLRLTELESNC
Nature of the experiment: Inhibition of mouse GAT3 expressed in HEK293 cells assessed as remaining [3H]GABA uptake at 100 uM by [3H]GABA uptake assay. A digest of the protocol:
as §1

Experiment [3] concerns the target T2, GABA transporter 2 (Mus musculus) (UniProt P31651).
T2 sequence (whole entry): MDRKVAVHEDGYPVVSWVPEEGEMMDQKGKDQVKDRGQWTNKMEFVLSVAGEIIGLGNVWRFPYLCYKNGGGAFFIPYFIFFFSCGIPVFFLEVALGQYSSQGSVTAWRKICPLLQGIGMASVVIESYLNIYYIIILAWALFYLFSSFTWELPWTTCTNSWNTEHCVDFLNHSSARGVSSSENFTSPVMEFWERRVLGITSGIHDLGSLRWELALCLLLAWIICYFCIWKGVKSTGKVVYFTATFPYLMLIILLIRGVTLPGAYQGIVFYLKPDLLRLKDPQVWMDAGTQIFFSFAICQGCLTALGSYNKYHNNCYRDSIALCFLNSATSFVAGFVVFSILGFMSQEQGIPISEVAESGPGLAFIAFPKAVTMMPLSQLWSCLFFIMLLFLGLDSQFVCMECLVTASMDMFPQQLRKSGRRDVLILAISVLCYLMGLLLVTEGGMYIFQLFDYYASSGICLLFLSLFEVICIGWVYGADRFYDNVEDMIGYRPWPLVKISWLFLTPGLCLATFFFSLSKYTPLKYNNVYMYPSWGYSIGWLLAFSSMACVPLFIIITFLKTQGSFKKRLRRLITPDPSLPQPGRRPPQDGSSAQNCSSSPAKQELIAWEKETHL
As to the kind of experiment: Inhibition of mouse GAT2 expressed in HEK293 cells assessed as remaining [3H]GABA uptake at 100 uM by [3H]GABA uptake assay. A digest of the protocol:
as §1

Experiment [4] has as its target T3, GABA transporter 4 (Mus musculus, UniProt P31650).
T3 sequence (P31650 whole entry): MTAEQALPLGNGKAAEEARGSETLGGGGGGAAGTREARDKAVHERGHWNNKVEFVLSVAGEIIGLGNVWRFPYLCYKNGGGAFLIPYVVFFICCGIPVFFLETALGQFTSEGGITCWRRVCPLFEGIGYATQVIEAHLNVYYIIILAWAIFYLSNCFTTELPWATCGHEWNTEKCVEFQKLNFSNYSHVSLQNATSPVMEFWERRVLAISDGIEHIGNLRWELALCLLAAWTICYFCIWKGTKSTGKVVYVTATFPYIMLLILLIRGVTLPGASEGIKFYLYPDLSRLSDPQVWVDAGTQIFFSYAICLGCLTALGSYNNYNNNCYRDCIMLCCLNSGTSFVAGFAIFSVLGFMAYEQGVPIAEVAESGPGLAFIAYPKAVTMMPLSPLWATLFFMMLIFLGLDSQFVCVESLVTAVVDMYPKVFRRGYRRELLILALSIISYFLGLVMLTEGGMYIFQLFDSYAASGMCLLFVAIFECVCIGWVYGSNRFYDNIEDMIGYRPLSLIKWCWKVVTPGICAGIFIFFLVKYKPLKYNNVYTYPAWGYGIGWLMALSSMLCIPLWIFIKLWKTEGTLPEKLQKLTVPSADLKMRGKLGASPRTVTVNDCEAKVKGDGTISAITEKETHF
As to the kind of experiment: Inhibition of mouse GAT4 expressed in HEK293 cells by [3H]GABA uptake assay.

What is called IC50 is the midpoint of a concentration-inhibition curve. The low end stands for higher potency, the high end for lower potency. For the compound `COc1ccc(C(OCCN2CCC[C@@H]2[C@H](O)C(=O)O)(c2ccc(OC)cc2)c2ccc(OC)cc2)cc1` (racemic), the Activity in experiment [1] turned out to be 80%; in experiment [2], 70%; in experiment [3], 64%. In experiment [4], the IC50 was 6.61 µM.
